This passage reports Ki and IC50 results from paper PMC6331009 (Chemosphere, 2017).

Like-named read-outs stand apart in the source and are kept apart here.

Format in all cases: biochemical
Test [1] concerns the target T1, UGT2B4 (Homo sapiens, UniProt P06133).
T1 sequence (P06133 24-528): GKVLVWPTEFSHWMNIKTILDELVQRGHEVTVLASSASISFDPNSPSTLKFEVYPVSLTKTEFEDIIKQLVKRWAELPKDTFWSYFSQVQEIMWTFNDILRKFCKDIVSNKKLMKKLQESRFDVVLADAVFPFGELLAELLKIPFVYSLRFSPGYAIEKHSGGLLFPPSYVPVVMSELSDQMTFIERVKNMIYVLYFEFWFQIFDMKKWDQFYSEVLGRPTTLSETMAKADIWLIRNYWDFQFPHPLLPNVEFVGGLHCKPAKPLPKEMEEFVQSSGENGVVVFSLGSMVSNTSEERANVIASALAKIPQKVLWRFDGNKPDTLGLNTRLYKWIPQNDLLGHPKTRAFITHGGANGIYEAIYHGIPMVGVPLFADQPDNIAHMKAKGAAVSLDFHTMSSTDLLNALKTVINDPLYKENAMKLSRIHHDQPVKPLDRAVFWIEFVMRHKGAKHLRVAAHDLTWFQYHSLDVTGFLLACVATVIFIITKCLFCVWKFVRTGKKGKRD
As to the kind of experiment: 4-MU glucuronidation, UPLC-UV, Lineweaver-Burk slope replot. The method, boiled down:
(§1)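 Recombinant human UGT isoform expressed in insect cells. 4-MU was varied, with or without test compound at levels giving 20%, 40%, 60% and 80% inhibition. After 5 min at 37 °C, 5 mM UDPGA was added; reactions ran 30–120 min. Glucuronide was quantified by UPLC-UV at 316 nm against a 7-hydroxycoumarin internal standard, with points as duplicate means. Inhibition type came from Lineweaver-Burk plots, and Ki from a replot of slopes against inhibitor concentration.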

In test [2] the target is T1, UGT2B4. As to the kind of experiment: 4-MU glucuronidation, UPLC-UV, dose response. The procedure, abridged: (§2)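 Recombinant human UGT isoform expressed in baculovirus-infected insect cells. Test compound at 0, 0.5, 1, 5, 10, 20, 40, 60, 80 and 100 µM, with no-compound controls. After 5 min preincubation at 37 °C, 5 mM UDPGA was added to start the reaction. Reactions were stopped at 30–120 min with acetonitrile containing 7-hydroxycoumarin internal standard. 4-MU glucuronide was measured by C18 UPLC with UV at 316 nm as the peak-area ratio to internal standard. Two independent experiments in duplicate.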

Test [3] concerns the target T2, UGT1A9 (Homo sapiens, UniProt O60656).
T2 sequence (O60656 26-530): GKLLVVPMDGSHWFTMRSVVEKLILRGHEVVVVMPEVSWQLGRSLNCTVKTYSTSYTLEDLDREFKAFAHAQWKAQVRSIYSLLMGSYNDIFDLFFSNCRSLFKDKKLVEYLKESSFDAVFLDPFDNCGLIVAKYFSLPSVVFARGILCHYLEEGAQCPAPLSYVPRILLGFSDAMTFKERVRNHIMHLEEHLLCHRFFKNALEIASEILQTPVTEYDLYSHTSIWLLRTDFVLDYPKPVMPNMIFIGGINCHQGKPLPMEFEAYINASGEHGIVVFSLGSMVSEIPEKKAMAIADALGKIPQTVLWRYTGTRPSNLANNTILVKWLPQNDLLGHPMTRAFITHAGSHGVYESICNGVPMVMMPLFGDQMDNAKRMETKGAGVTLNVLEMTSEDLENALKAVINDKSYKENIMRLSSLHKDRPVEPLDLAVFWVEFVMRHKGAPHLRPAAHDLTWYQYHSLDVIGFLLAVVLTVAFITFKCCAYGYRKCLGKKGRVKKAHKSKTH
The test is described as follows: 4-MU glucuronidation, UPLC-UV, Lineweaver-Burk slope replot. The method, boiled down: as §1

Test [4] deals with T2, UGT1A9. The test is described as follows: 4-MU glucuronidation, UPLC-UV, dose response. The procedure, abridged: as §2
Test [5] addresses T3, UGT1A7 (Homo sapiens, UniProt Q9HAW7).
T3 sequence (Q9HAW7 26-530): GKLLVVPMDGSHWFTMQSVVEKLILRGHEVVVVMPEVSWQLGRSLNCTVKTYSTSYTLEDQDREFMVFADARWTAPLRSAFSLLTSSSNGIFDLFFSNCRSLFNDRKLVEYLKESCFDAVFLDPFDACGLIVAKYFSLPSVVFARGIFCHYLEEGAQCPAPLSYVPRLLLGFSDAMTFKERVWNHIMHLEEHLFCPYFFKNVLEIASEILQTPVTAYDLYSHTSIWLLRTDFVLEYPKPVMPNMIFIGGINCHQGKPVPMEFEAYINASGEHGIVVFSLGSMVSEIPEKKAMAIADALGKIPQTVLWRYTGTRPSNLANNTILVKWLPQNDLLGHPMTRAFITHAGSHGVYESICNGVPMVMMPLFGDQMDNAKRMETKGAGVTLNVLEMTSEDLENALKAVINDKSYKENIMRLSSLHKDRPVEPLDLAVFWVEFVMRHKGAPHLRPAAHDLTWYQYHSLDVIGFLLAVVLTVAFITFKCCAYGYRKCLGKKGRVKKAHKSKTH
As to the kind of experiment: 4-MU glucuronidation, UPLC-UV, dose response. The procedure, abridged: as §2

Test [6] has as its target T4, UGT1A6 (Homo sapiens, UniProt P19224).
T4 sequence (P19224 27-532): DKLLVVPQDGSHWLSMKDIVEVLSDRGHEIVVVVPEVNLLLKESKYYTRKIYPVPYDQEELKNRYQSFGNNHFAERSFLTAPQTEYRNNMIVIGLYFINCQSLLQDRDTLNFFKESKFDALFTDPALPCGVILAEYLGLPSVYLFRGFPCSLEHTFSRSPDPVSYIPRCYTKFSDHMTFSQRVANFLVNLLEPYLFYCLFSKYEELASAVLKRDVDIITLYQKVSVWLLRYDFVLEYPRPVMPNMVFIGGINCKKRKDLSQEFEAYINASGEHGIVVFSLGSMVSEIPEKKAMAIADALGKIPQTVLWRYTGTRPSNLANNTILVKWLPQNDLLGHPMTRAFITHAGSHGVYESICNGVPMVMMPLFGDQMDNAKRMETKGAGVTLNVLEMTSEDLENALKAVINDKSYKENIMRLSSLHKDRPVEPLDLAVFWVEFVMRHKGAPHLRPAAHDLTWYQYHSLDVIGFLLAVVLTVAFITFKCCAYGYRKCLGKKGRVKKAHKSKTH
As to the kind of experiment: 4-MU glucuronidation, UPLC-UV, dose response. The procedure, abridged:
as §2

Test [7] deals with T3, UGT1A7. As to the kind of experiment: 4-MU glucuronidation, UPLC-UV, Lineweaver-Burk slope replot. The method, boiled down:
as §1

Test [8] concerns the target T4, UGT1A6. Described as above. The method, boiled down: as §1
[9] abbreviates: competitive, 4-MU varied, UDPGA 5 mM, MgCl2 5 mM, Tris-HCl pH 7.4, 37 °C.
Setting [10] is: competitive, 4-MU 30 μM, UDPGA 5 mM, MgCl2 5 mM, Tris-HCl pH 7.4, 37 °C.

Regarding `CC(C)COC(=O)c1ccccc1C(=O)OCC(C)C` [DiBP], the Ki was 6.79 µM on UGT2B4 [1] and 2.79 µM at UGT1A9 [3]. The IC50 stood at 5.89 µM at UGT2B4 [2] and 7.03 µM against UGT1A9 [4].
At UGT1A9 [3] (setting [9]), `COCCOC(=O)c1ccccc1C(=O)OCCOC` [DMEP] displayed a Ki of 4.51 µM. The IC50 at UGT1A9 [4] (setting [10]) is 18.2 µM.
For `C=CCOC(=O)c1ccccc1C(=O)OCC=C` [DAP], the affinity on UGT2B4 [1] (setting [9]), expressed as Ki, was 6.73 µM. Further, the IC50 on UGT2B4 [2] (competitive, 4-MU 1000 μM, UDPGA 5 mM, MgCl2 5 mM, Tris-HCl pH 7.4, 37 °C) worked out at 14.3 µM.
For the compound `CCCCOCCOC(=O)c1ccccc1C(=O)OCCOCCCC` [BBOP], the IC50 came out at 18.2 µM against UGT1A7 [5], 35.1 µM against UGT1A6 [6] and 28.3 µM against UGT1A9 [4]. The Ki at UGT1A9 [3] came to 73.7 µM; on UGT1A7 [7], 23.6 µM; on UGT1A6 [8], 15.5 µM.
Take `CC(C)CCOC(=O)c1ccccc1C(=O)OCCC(C)C` [DiPP]: on UGT1A9 [3], the Ki came out at 5.61 µM. The compound further returned an IC50 against UGT1A9 [4] of 14.7 µM.
In the same order, the values of `CCCCCOC(=O)c1ccccc1C(=O)OCCCCC` [DPP] are 1.74 µM and 18.5 µM.
For the compound `CCCCOC(=O)c1ccccc1C(=O)OCc1ccccc1` [BBZP], the Ki at UGT2B4 [1] came out at 7.23 µM; on UGT1A9 [3], 0.84 µM; at UGT1A7 [7], 12.2 µM; at UGT1A6 [8], 52.3 µM. Also, the IC50 came to 19.5 µM on UGT1A7 [5], 13.8 µM against UGT2B4 [2], 53.2 µM at UGT1A6 [6] and 5.54 µM at UGT1A9 [4].
`O=C(OC1CCCCC1)c1ccccc1C(=O)OC1CCCCC1` [DCHP] came in with a Ki at UGT1A9 [3] (setting [9]) of 1.07 µM. The IC50 on UGT1A9 [4] (setting [10]) worked out at 1.46 µM.
As for `CCCCOC(=O)c1ccccc1C(=O)OCCCC` [DBP], the Ki amounted to 4.93 µM at UGT2B4 [1] and 22.8 µM on UGT1A9 [3]. The values for the IC50 on UGT2B4 [2] and against UGT1A9 [4] were 11.9 µM and 17.6 µM, respectively.
As for `CCCCCCOC(=O)c1ccccc1C(=O)OCCCCCC` [DHP], on UGT1A9 [3] (setting [9]), the Ki was 0.58 µM. On UGT1A9 [4] (setting [10]), this compound gave an IC50 of 25.4 µM.
